Test results as given in ChEMBL document CHEMBL4602607, “Hit-to-Lead Optimization of Benzoxazepinoindazoles As Human African Trypanosomiasis Therapeutics” (J Med Chem, 2020).

Assays:
[1] = Intrinsic clearance in rat hepatocytes assessed per 10^6 cells by LC-MS/MS analysis; type: ADME, cell-based, Hepatocyte
Outline: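 Rat hepatocyte incubation, samples analysed by LC/MS/MS; intrinsic clearance reported in µL/min/1 million cells.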

[2] = Distribution coefficient, logD of compound; type: physicochemical; conditions: octanol/water
[3] = Intrinsic clearance in human liver microsomes assessed per mg protein by LC-MS/MS analysis; type: ADME, Microsome
in vivo = conditions: NMRI, mouse, ip, 10 mg/kg
[4] = Ratio of drug concentration in brain to blood in NMRI mouse at 10 mg/kg, ip measured at 4 hrs by LC-MS/MS analysis; type: ADME, organism-based; conditions: brain and blood, read-out: BBR
[5] = Half life in NMRI mouse at 10 mg/kg, ip measured up to 24 hrs by LC-MS/MS analysis; type: ADME, organism-based; conditions: in vivo
[6] = Cmax in NMRI mouse at 10 mg/kg, ip measured up to 24 hrs by LC-MS/MS analysis; type: ADME, organism-based; parameters: dose 10 mg/kg, route intraperitoneal; conditions: in vivo
[7] = Ratio of drug concentration in brain to blood in NMRI mouse at 10 mg/kg, ip measured at 0.5 hrs by LC-MS/MS analysis; type: ADME, organism-based; conditions: brain and blood, read-out: BBR

SMILES | hepatocyte CLint [1] | logD [2] | other results
Nc1cccc(-c2cc3c4c(n[nH]c4c2)Nc2ccccc2O3)n1 | 220 µL/min/10^6 cells | 3.7 | –
CCOc1cc(-c2ccnc(N)n2)cc2[nH]nc(N)c12 | – | 1.7 | CLH [3]: 25 µL/min; Tmax at 24 h (in vivo): 15 to 300 min; Kp at 4 h [4]: 0.214; t1/2 [5]: 53.6 min; Cmax [6]: 3603 ng/mL; Kp at 0.5 h [7]: 0.155
CCNc1cc(-c2cc3c4c(n[nH]c4c2)Nc2ccccc2O3)nc(N)n1 | 26 µL/min/10^6 cells | – | –
CN1CCN(c2cc(-c3cc4c5c(n[nH]c5c3)Nc3ccccc3O4)nc(N)n2)CC1 | 16 µL/min/10^6 cells | 3.4 | –
CN(C)c1cc(-c2cc3c4c(n[nH]c4c2)Nc2ccccc2O3)nc(N)n1 | 44 µL/min/10^6 cells | > 4.4 | –
Cn1nc2c3c(cc(-c4ccnc(N)n4)cc31)Oc1ccccc1N2 | 12 µL/min/10^6 cells | > 4.3 | Tmax at 24 h (in vivo): 15 to 300 min; Kp at 4 h [4]: 2.12; t1/2 [5]: 63.6 min; Cmax [6]: 615 ng/mL; Kp at 0.5 h [7]: 2.39
CN(C)c1nccc(-c2cc3c4c(n[nH]c4c2)Nc2ccccc2O3)n1 | 29 µL/min/10^6 cells | > 3.9 | –
Nc1nccc(-c2cc3c4c(n[nH]c4c2)N[C@@H]2CCC[C@H]2O3)n1 | – | – | hepatocyte CLint ([1]; read-out: CLH): 52 µL/min/1e6 cells; logD ([2]; read-out: logD): 2.8
c1ccc2c(c1)Nc1n[nH]c3cccc(c13)O2 | 47 µL/min/10^6 cells | – | logD ([2]; read-out: logD): > 4
Nc1ccnc(-c2cc3c4c(n[nH]c4c2)Nc2ccccc2O3)n1 | 56 µL/min/10^6 cells | 4.1 | –
Nc1nc(-c2cc3c4c(n[nH]c4c2)Nc2ccccc2O3)cc(N2CCCCC2)n1 | 25 µL/min/10^6 cells | 4.6 | –
CNc1cc(-c2cc3c4c(n[nH]c4c2)Nc2ccccc2O3)nc(N)n1 | 45 µL/min/10^6 cells | > 4.2 | –
Nc1cc(-c2cc3c4c(n[nH]c4c2)Nc2ccccc2O3)ncn1 | 73 µL/min/10^6 cells | 3.8 | –
CNc1nccc(-c2cc3c4c(n[nH]c4c2)Nc2ccccc2O3)n1 | 45 µL/min/10^6 cells | 3.8 | –
COCc1cc(-c2cc3c4c(n[nH]c4c2)Nc2ccccc2O3)nc(N)n1 | 41.4 µL/min/10^6 cells | – | –
c1ccc2c(c1)Nc1n[nH]c3cc(-c4ccncn4)cc(c13)O2 | 68 µL/min/10^6 cells | 3.5 | –
CC(C)Nc1cc(-c2cc3c4c(n[nH]c4c2)Nc2ccccc2O3)nc(N)n1 | 32 µL/min/10^6 cells | 4.9 | –
